Measured values: ChEMBL document CHEMBL1938308, “Discovery of potent, selective and orally bioavailable triaryl-sulfonamide based PTP1B inhibitors” (Bioorg Med Chem Lett, 2012)
pIC50: −log10 of the molar value. Values belong to the molecule of their own block, whether it stands above or below them. Calls of active or inactive are those of the source. The calls are words filed in the database; no cut-off is given here.

How the values were obtained:
[1] = Selectivity ratio of IC50 for TCPTP to IC50 for PTP1B
[2] = target: T1, Tyrosine-protein phosphatase non-receptor type 1 (Homo sapiens, UniProt P18031); experiment: Inhibition of PTP1B assessed as para-nitrophenyl phosphate catalyzed hydrolysis of para-nitrophenol by p-NPP assay
T1 sequence (P18031 whole entry): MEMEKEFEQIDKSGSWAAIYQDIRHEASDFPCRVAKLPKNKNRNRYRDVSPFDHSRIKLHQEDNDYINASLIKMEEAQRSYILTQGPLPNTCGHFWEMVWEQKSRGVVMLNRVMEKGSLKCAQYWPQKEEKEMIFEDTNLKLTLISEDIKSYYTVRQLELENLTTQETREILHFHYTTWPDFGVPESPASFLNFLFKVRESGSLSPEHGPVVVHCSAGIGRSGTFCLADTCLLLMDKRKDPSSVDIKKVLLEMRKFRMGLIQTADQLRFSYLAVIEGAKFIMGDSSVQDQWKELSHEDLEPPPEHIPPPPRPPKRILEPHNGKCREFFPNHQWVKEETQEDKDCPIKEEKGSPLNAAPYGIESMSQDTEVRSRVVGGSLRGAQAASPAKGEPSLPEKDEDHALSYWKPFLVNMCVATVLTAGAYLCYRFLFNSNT
Method in brief: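 Enzymatic pNPP assay: initial rate of PTP1B-catalyzed pNPP hydrolysis read at 405 nm. IC50 determined at a fixed pNPP concentration of 1 mM. n = 3, mean ± SD.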

[3] = target: T2, Tyrosine-protein phosphatase non-receptor type 2 (Homo sapiens, UniProt P17706); experiment: Inhibition of TCPTP
T2 sequence (P17706 whole entry): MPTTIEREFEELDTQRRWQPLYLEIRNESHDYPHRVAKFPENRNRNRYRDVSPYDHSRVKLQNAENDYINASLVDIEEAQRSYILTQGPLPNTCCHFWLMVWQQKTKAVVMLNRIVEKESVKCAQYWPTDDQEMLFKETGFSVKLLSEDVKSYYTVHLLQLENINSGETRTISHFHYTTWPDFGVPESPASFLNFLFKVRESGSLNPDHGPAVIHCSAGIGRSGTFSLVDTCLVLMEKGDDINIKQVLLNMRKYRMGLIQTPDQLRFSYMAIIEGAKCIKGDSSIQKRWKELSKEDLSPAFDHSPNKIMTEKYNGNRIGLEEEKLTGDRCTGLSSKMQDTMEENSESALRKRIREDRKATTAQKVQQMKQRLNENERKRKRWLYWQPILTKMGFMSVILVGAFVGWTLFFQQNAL

[4] = Selectivity ratio of IC50 for CD45 to IC50 for PTP1B
[5] = Selectivity ratio of IC50 for LAR to IC50 for PTP1B
[6] = Selectivity ratio of IC50 for SHP1 to IC50 for PTP1B
[7] = Selectivity ratio of IC50 for SHP2 to IC50 for PTP1B
[8] = Selectivity ratio of IC50 for PTPalpha to IC50 for PTP1B
Mus musculus = experiment: Antidiabetic activity in fasted C57BL/6J mouse assessed as reduction in serum AUC glucose level at 20 mg/kg, po after 240 mins by intraperitoneal glucose tolerance test relative to control; assay type: functional
Method in brief: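 Overnight-fasted male C57BL/6J mice dosed orally at 20 mg/kg 0.5 h before an intraperitoneal glucose load of 1.5 g/kg. Blood taken at 0, 30, 60, 120 and 240 min, and serum glucose measured promptly by GOD-POD method in duplicate. AUC 0–240 min compared with vehicle control. Two-way ANOVA with Bonferroni post test, mean ± SEM.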

[9] = Tmax in fasted C57BL/6J mouse at 20 mg/kg, po; assay type: ADME, organism-based; set-up: dose 20 mg/kg, route oral; details: in vivo
Method in brief: (§1)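 Male C57BL/6J mice (n = 6), fasted overnight, single 20 mg/kg dose by body weight, given po or iv. Plasma separated at 4 °C, stored at −70 °C, then quantified by LC–MS/MS. %F taken from po AUC relative to iv AUC. Mean ± SD.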

[10] = Cmax in fasted C57BL/6J mouse at 20 mg/kg, po; assay type: ADME, organism-based; set-up: dose 20 mg/kg, route oral; details: in vivo; method in brief: as §1
[11] = Half life in fasted C57BL/6J mouse at 20 mg/kg, po; assay type: ADME, organism-based; set-up: dose 20 mg/kg, route oral; details: in vivo; method in brief: as §1
[12] = AUC (0 to infinity) in fasted C57BL/6J mouse at 20 mg/kg, po; assay type: ADME, organism-based; set-up: time infinity, dose 20 mg/kg, route oral; details: plasma; method in brief: as §1
[13] = Oral bioavailability in fasted C57BL/6J mouse at 20 mg/kg; assay type: ADME, organism-based; details: in vivo; method in brief: as §1
[14] = AUC in fasted C57BL/6J mouse at 20 mg/kg, iv; assay type: ADME, organism-based; set-up: dose 20 mg/kg, route intravenous; details: plasma; method in brief: as §1

Ratio IC50 [1]: 116
SMILES: O=C(c1ccccc1)C(Cc1ccc2cc(Br)c(C(F)(F)P(=O)(O)O)cc2c1)(Cc1ccc2cc(Br)c(C(F)(F)P(=O)(O)O)cc2c1)n1nnc2ccccc21

pIC50 [2]: 6.33
SMILES: Cc1cc(CN(Cc2ccc(-c3csnn3)cc2)S(=O)(=O)c2ccc(OCC(=O)O)cc2)ccc1C1CC(=O)NS1(=O)=O (stereo not given)

pIC50 [2]: 7.46
pIC50 [3]: 6.06
Ratio IC50 [4]: > 5000
Ratio IC50 [5]: > 5000
Ratio IC50 [6]: > 5000
Ratio IC50 [7]: > 5000
Ratio IC50 [8]: > 5000
Ratio IC50 [1]: 24
SMILES: O=C(O)COc1ccc(S(=O)(=O)N(Cc2ccc(-c3csnn3)cc2)Cc2ccc(C(F)(F)P(=O)(O)O)c(F)c2)cc1

pIC50 [2]: 8.05
pIC50 [3]: 6.06
Ratio IC50 [4]: > 5000
Ratio IC50 [5]: > 5000
Ratio IC50 [6]: > 5000
Ratio IC50 [7]: > 5000
Ratio IC50 [8]: > 5000
Ratio IC50 [1]: 96
Tmax [9]: 18.6 min
Cmax [10]: 6300 ng/mL
half-life [11]: 418 min
AUC(0-inf) [12]: 8910 ng·h/mL
bioavailability [13]: 6.51%
AUC [14]: 137000 ng·h/mL
SMILES: O=C(O)COc1ccc(S(=O)(=O)N(Cc2ccc(-c3csnn3)cc2)Cc2ccc3cc(F)c(C(F)(F)P(=O)(O)O)cc3c2)cc1
Activity (Mus musculus): 52.8 mg/dL

pIC50 [2]: 7.96
pIC50 [3]: 6.00
Ratio IC50 [4]: > 5000
Ratio IC50 [5]: > 5000
Ratio IC50 [6]: > 5000
Ratio IC50 [7]: > 5000
Ratio IC50 [8]: > 5000
Ratio IC50 [1]: 90
Tmax [9]: 41.4 min
Cmax [10]: 960 ng/mL
half-life [11]: 59.4 min
AUC(0-inf) [12]: 1320 ng·h/mL
bioavailability [13]: 0.9%
AUC [14]: 147000 ng·h/mL
SMILES: O=C(O)COc1ccc(S(=O)(=O)N(Cc2ccc(-c3csnn3)cc2)Cc2ccc3cc(F)c(C(F)(F)P(=O)(O)O)cc3n2)cc1
Activity (Mus musculus): 19.18 mg/dL

pIC50 [2]: 7.42
SMILES: NS(=O)(=O)C(F)(F)c1cc2nc(CN(Cc3ccc(-c4csnn4)cc3)S(=O)(=O)c3ccc(OCC(=O)O)cc3)ccc2cc1F

pIC50 [2]: 7.33
SMILES: NS(=O)(=O)C(F)(F)c1ccc(CN(Cc2ccc(-c3csnn3)cc2)S(=O)(=O)c2ccc(OCC(=O)O)cc2)cc1Br

pIC50 [2]: 6.54
SMILES: O=C(O)COc1ccc(S(=O)(=O)N(Cc2ccc(-c3csnn3)cc2)Cc2ccc(Br)c(C(F)(F)P(=O)(O)O)c2)cc1

pIC50 [2]: 6.34
SMILES: O=C(O)COc1ccc(S(=O)(=O)N(Cc2ccc(-c3csnn3)cc2)Cc2ccc(C3CC(=O)NS3(=O)=O)c(F)c2)cc1 (stereo not given)

pIC50 [2]: 7.41
SMILES: NS(=O)(=O)C(F)(F)c1cc2cc(CN(Cc3ccc(-c4csnn4)cc3)S(=O)(=O)c3ccc(OCC(=O)O)cc3)ccc2cc1Br

pIC50 [2]: 6.85
SMILES: O=C(O)COc1ccc(S(=O)(=O)N(Cc2ccc(-c3csnn3)cc2)Cc2ccc(F)c(C(F)(F)P(=O)(O)O)c2)cc1

Ratio IC50 [1]: 7
SMILES: O=C(O)COc1ccc(S(=O)(=O)N(Cc2ccc(-c3csnn3)cc2)Cc2ccc(C(F)(F)P(=O)(O)O)cc2)cc1
Activity (Mus musculus): inactive

pIC50 [2]: 7.30
pIC50 [3]: 6.12
Ratio IC50 [4]: > 5000
Ratio IC50 [5]: > 5000
Ratio IC50 [6]: > 5000
Ratio IC50 [7]: > 5000
Ratio IC50 [8]: > 5000
Ratio IC50 [1]: 15
SMILES: O=C(O)COc1ccc(S(=O)(=O)N(Cc2ccc(-c3csnn3)cc2)Cc2ccc(C(F)(F)P(=O)(O)O)c(Br)c2)cc1

pIC50 [2]: 6.32
SMILES: O=C(O)COc1ccc(S(=O)(=O)N(Cc2ccc(-c3csnn3)cc2)Cc2ccc(C3CC(=O)NS3(=O)=O)c(Br)c2)cc1 (stereo not given)

pIC50 [2]: 6.30
SMILES: O=C(O)COc1ccc(S(=O)(=O)N(Cc2ccc(-c3csnn3)cc2)Cc2ccc(C3CC(=O)NS3(=O)=O)cc2)cc1 (stereo not given)

pIC50 [2]: 7.39
SMILES: NS(=O)(=O)C(F)(F)c1cc2nc(CN(Cc3ccc(-c4csnn4)cc3)S(=O)(=O)c3ccc(OCC(=O)O)cc3)ccc2cc1Br

pIC50 [2]: 7.51
pIC50 [3]: 6.21
Ratio IC50 [4]: > 5000
Ratio IC50 [5]: > 5000
Ratio IC50 [6]: > 5000
Ratio IC50 [7]: > 5000
Ratio IC50 [8]: > 5000
Ratio IC50 [1]: 20
SMILES: NS(=O)(=O)C(F)(F)c1ccc(CN(Cc2ccc(-c3csnn3)cc2)S(=O)(=O)c2ccc(OCC(=O)O)cc2)cc1F

pIC50 [2]: 7.74
SMILES: O=C(O)COc1ccc(S(=O)(=O)N(Cc2ccc(-c3csnn3)cc2)Cc2ccc3cc(Br)c(C(F)(F)P(=O)(O)O)cc3n2)cc1

pIC50 [2]: 7.46
SMILES: NS(=O)(=O)C(F)(F)c1cc2cc(CN(Cc3ccc(-c4csnn4)cc3)S(=O)(=O)c3ccc(OCC(=O)O)cc3)ccc2cc1F

pIC50 [2]: 7.77
SMILES: O=C(O)COc1ccc(S(=O)(=O)N(Cc2ccc(-c3csnn3)cc2)Cc2ccc3cc(Br)c(C(F)(F)P(=O)(O)O)cc3c2)cc1
